Measurements from ChEMBL document CHEMBL1137710, “Synthesis and in vitro antitumor activity of new quinoxaline derivatives” (2009).

How the values were obtained:
Type in all cases: functional
[1] = system: DU-145; experiment: Growth inhibition of human DU145 cells after 48 hrs by sulforhodamine B assay; conditions: DU-145, 48 h
Procedure, shortened: (§1)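 NCI 60-human-tumor-cell-line panel, with compounds tested over a 5-log dose range. Values are taken from dose-response curves as log10 molar concentrations: GI50 is 50% net growth inhibition, TGI is total growth inhibition, and LC50 is 50% net cell death.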

[2] = system: SK-OV-3; experiment: Growth inhibition of human SKOV3 cells after 48 hrs by sulforhodamine B assay; conditions: SK-OV-3, 48 h; procedure, shortened: as §1
[3] = system: SK-MEL-5; experiment: Growth inhibition of human SK-MEL-5 cells after 48 hrs by sulforhodamine B assay; conditions: SK-MEL-5, 48 h; procedure, shortened: as §1
[4] = Growth inhibition of human […] cells after 48 hrs by sulforhodamine B assay; procedure, shortened: as §1
[5] = system: UACC-62; experiment: Growth inhibition of human UACC62 cells after 48 hrs by sulforhodamine B assay; conditions: UACC-62, 48 h
Procedure, shortened: (§2)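 Run in the NCI 60-human-tumour-cell-line panel, tested over a 5-log dose range. Dose–response curves gave three values per cell line, each as a log10 molar concentration: GI50 (50% inhibition of net cell growth), TGI (total inhibition of net growth) and LC50 (50% net cell death). The mean graph midpoint is the arithmetic mean over all lines, with insensitive lines entered at the highest concentration tested.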

[6] = system: CAKI-1; experiment: Growth inhibition of human Caki1 cells after 48 hrs by sulforhodamine B assay; conditions: CAKI-1, 48 h; procedure, shortened: as §1
[7] = system: SK-MEL-2; experiment: Growth inhibition of human SK-MEL-2 cells after 48 hrs by sulforhodamine B assay; conditions: SK-MEL-2, 48 h; procedure, shortened: as §1
[8] = system: M14; experiment: Growth inhibition of human M14 cells after 48 hrs by sulforhodamine B assay; conditions: M14, 48 h; procedure, shortened: as §1
[9] = system: SK-MEL-28; experiment: Growth inhibition of human SK-MEL-28 cells after 48 hrs by sulforhodamine B assay; conditions: SK-MEL-28, 48 h; procedure, shortened: as §1
[10] = system: NCI-H460; experiment: Anticancer activity against human NCI-H460 cells assessed as cell growth at 100 uM after 48 hrs by sulforhodamine B assay; conditions: NCI-H460, 48 h, read-out: Activity
[11] = system: MCF7; experiment: Growth inhibition of human MCF7 cells after 48 hrs by sulforhodamine B assay; conditions: MCF7, 48 h; procedure, shortened: as §1
[12] = system: K562; experiment: Growth inhibition of human K562 cells after 48 hrs by sulforhodamine B assay; conditions: K562, 48 h; procedure, shortened: as §1
[13] = system: SF-268; experiment: Anticancer activity against human SF268 cells assessed as cell growth at 100 uM after 48 hrs by sulforhodamine B assay; conditions: SF-268, 48 h, read-out: Activity
[14] = system: LOX IMVI; experiment: Growth inhibition of human LOXIMVI cells after 48 hrs by sulforhodamine B assay; procedure, shortened: as §1
[15] = system: 786-0; experiment: Growth inhibition of human 786-0 cells after 48 hrs by sulforhodamine B assay; conditions: 786-0, 48 h; procedure, shortened: as §1
[16] = system: A549; experiment: Growth inhibition of human A549 cells after 48 hrs by sulforhodamine B assay; conditions: A549, 48 h; procedure, shortened: as §1
[17] = system: UO-31; experiment: Growth inhibition of human UO31 cells after 48 hrs by sulforhodamine B assay; conditions: UO-31, 48 h; procedure, shortened: as §2
[18] = system: IGROV-1; experiment: Growth inhibition of human IGROV1 cells after 48 hrs by sulforhodamine B assay; conditions: IGROV-1, 48 h; procedure, shortened: as §1
[19] = system: HOP-62; experiment: Growth inhibition of human HOP62 cells after 48 hrs by sulforhodamine B assay; conditions: HOP-62, 48 h; procedure, shortened: as §1
[20] = system: MDA-MB-435; experiment: Growth inhibition of human MDA-MB-435 cells after 48 hrs by sulforhodamine B assay; conditions: MDA-MB-435, 48 h; procedure, shortened: as §1
[21] = system: NCI-H522; experiment: Growth inhibition of human NCI-H522 cells after 48 hrs by sulforhodamine B assay; conditions: NCI-H522, 48 h; procedure, shortened: as §1
[22] = system: SF-268; experiment: Growth inhibition of human SF268 cells after 48 hrs by sulforhodamine B assay; conditions: SF-268, 48 h; procedure, shortened: as §1
[23] = system: SF-295; experiment: Growth inhibition of human SF295 cells after 48 hrs by sulforhodamine B assay; conditions: SF-295, 48 h; procedure, shortened: as §1
[24] = system: NCI-H23; experiment: Growth inhibition of human NCI-H23 cells after 48 hrs by sulforhodamine B assay; conditions: NCI-H23, 48 h; procedure, shortened: as §1
[25] = system: HCT-116; experiment: Growth inhibition of human HCT116 cells after 48 hrs by sulforhodamine B assay; conditions: HCT-116, 48 h; procedure, shortened: as §1
[26] = system: SW-620; experiment: Growth inhibition of human SW620 cells after 48 hrs by sulforhodamine B assay; conditions: SW-620, 48 h; procedure, shortened: as §2
[27] = system: NCI-H322M; experiment: Growth inhibition of human NCI-H322M cells after 48 hrs by sulforhodamine B assay; procedure, shortened: as §1
[28] = system: U-251; experiment: Growth inhibition of human U251 cells after 48 hrs by sulforhodamine B assay; conditions: U-251, 48 h; procedure, shortened: as §2
[29] = system: MCF7; experiment: Anticancer activity against human MCF7 cells assessed as cell growth at 100 uM after 48 hrs by sulforhodamine B assay; conditions: MCF7, 48 h, read-out: Activity
[30] = system: OVCAR-4; experiment: Growth inhibition of human OVCAR4 cells after 48 hrs by sulforhodamine B assay; conditions: OVCAR-4, 48 h; procedure, shortened: as §1
[31] = read-out: pLC50 (the source's name) (converted)

Compound: Nc1cc(N)c2nc(-c3ccccc3)c(Oc3ccc(Cl)c(Cl)c3)nc2c1
- GI50 [1]: 29.5 µM
- CC50 [1, 31]: > 100 µM
- TGI ([1]; read-out: pTGI (converted)): > 100 µM
- GI50 [2]: 24 µM
- CC50 [2, 31]: > 100 µM
- TGI ([2]; read-out: pTGI (converted)): 66.1 µM
- GI50 [3]: 9.77 µM
- CC50 [3, 31]: 83.2 µM
- TGI ([3]; read-out: pTGI (converted)): 28.8 µM
- GI50 [4]: 3.47 µM
- LC50 [4]: > 100 µM
- TGI ([4]; read-out: pTGI (converted)): > 100 µM
- GI50 [5]: 16.2 µM
- CC50 [5, 31]: > 100 µM
- TGI ([5]; read-out: pTGI (converted)): 47.9 µM
- GI50 [6]: 15.8 µM
- CC50 [6, 31]: > 100 µM
- TGI ([6]; read-out: pTGI (converted)): > 100 µM
- GI50 [7]: 5.62 µM
- CC50 [7, 31]: 89.1 µM
- TGI ([7]; read-out: pTGI (converted)): 23.4 µM
- GI50 [8]: 14.1 µM
- CC50 [8, 31]: > 100 µM
- TGI ([8]; read-out: pTGI (converted)): 70.8 µM
- GI50 [9]: 21.4 µM
- CC50 [9, 31]: > 100 µM
- TGI ([9]; read-out: pTGI (converted)): 64.6 µM
- growth at 100 µM [10]: 0%
- GI50 [11]: 14.1 µM
- CC50 [11, 31]: > 100 µM
- TGI ([11]; read-out: pTGI (converted)): 70.8 µM
- GI50 [12]: 3.55 µM
- LC50 [12]: > 100 µM
- TGI ([12]; read-out: pTGI (converted)): > 100 µM
- growth at 100 µM [13]: 0%
- GI50 [14]: 16.2 µM
- LC50 [14]: 72.4 µM
- TGI ([14]; read-out: pTGI (converted)): 33.9 µM
- GI50 [15]: 12.6 µM
- CC50 [15, 31]: > 100 µM
- TGI ([15]; read-out: pTGI (converted)): 44.7 µM
- GI50 [16]: 18.2 µM
- LC50 [16]: > 100 µM
- TGI ([16]; read-out: pTGI (converted)): 43.7 µM
- GI50 [17]: 4.07 µM
- CC50 [17, 31]: > 100 µM
- TGI ([17]; read-out: pTGI (converted)): > 100 µM
- GI50 [18]: 11.5 µM
- CC50 [18, 31]: 91.2 µM
- TGI ([18]; read-out: pTGI (converted)): 32.4 µM
- GI50 [19]: 17 µM
- LC50 [19]: 85.1 µM
- TGI ([19]; read-out: pTGI (converted)): 38 µM
- GI50 [20]: 5.01 µM
- CC50 [20, 31]: 93.3 µM
- TGI ([20]; read-out: pTGI (converted)): 20.9 µM
- GI50 [21]: 8.32 µM
- LC50 [21]: > 100 µM
- TGI ([21]; read-out: pTGI (converted)): 33.9 µM
- GI50 [22]: 17 µM
- LC50 [22]: > 100 µM
- TGI ([22]; read-out: pTGI (converted)): 52.5 µM
- GI50 [23]: 13.8 µM
- LC50 (50% net cell kill) [23]: 69.2 µM
- TGI ([23]; read-out: pTGI (converted)): 30.9 µM
- GI50 [24]: 15.5 µM
- LC50 (50% net cell kill concentration) [24]: > 100 µM
- TGI ([24]; read-out: pTGI (converted)): 39.8 µM
- GI50 [25]: 15.8 µM
- LC50 (concentration causing 50% net cell death) [25]: > 100 µM
- TGI ([25]; read-out: pTGI (converted)): 47.9 µM
- GI50 [26]: 9.77 µM
- CC50 [26, 31]: 91.2 µM
- TGI ([26]; read-out: pTGI (converted)): 30.2 µM
- GI50 [27]: 21.4 µM
- LC50 [27]: > 100 µM
- TGI ([27]; read-out: pTGI (converted)): 58.9 µM
- GI50 [28]: 12 µM
- LC50 (50% net cell kill) [28]: 83.2 µM
- TGI ([28]; read-out: pTGI (converted)): 31.6 µM
- growth at 100 µM [29]: 2%
- GI50 [30]: 33.1 µM
- CC50 [30, 31]: > 100 µM
- TGI ([30]; read-out: pTGI (converted)): > 100 µM
